Screening results: PubChem BioAssay, several laboratories
IDE act – activators of human insulin-degrading enzyme in cells | P14735 | HEK cells, FAbeta-B cleavage, fluorescence polarization; 0% vehicle, 100% cell-free pure enzyme wells | activation, % at 5.96 µM | 340,000 compounds, 0.073% hits | AID 493087;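 active = activation above the mean of all tested compounds plus 3 SD, set per screening campaign, cut at about 17% in these data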
IDE inh – inhibitors of human insulin-degrading enzyme in cells | 320,000 compounds, 0.41% hits | P14735 | inhibition, % at 5.59 µM | AID 434962 | HEK cells, FAbetaB cleavage, fluorescence polarization;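 active = percent inhibition above the average of all tested compounds plus 3 SD, set per screening campaign, cut at about 16% in these data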;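 also: IDE supplied by intact live HEK cells; FP after avidin binding of uncleaved biotin substrate so inhibition keeps polarization high; 0% = DMSO wells and 100% = 60 µM reference IDE inhibitor Ii1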
proCasp3 act – activators of human procaspase-3; P42574; recombinant procaspase-3 D3A, Ac-DEVD-pNA absorbance 405 nm; activation, % at 8.5 µM; 330,000 compounds, 0.11% hits;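 active = activation above the mean of all tested compounds plus 3 SD, cut at about 21% in these data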;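 also: 0% = DMSO alone and 100% = DMSO wells spiked with extra 5 µM PC-3 D3A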
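Assay system – Procaspase-3 D3A mutant · Benchmarks – DMSO low control, extra-enzyme high control · Technique – 405 nm absorbance of p-nitroaniline, reads at 0 and 120 min · Doses – 8.5 µM nominal · Measure – % activation between DMSO and enzyme-spiked controls · Also added – Ac-DEVD-pNA chromogenic peptide substrate · Schedule – 1 h compound preincubation, 2 h substrate hydrolysis at 25 °C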
UBC13 inh – blocks human UBC13 polyubiquitin chain formation; TR-FRET; 330,000 compounds, 0.47% hits; AID 485273; P61088; inhibition, % at 20 µM; in the data active = inhibition above about 45%, passing the limit was not always enough; inconclusive = no clear call, values can overlap the other calls
PHOSPHO1 block – blocks human PHOSPHO1 phosphatase activity. 290,000 compounds, 1.1% hits. recombinant PHOSPHO1, absorbance phosphatase assay. Q8TCT1. inhibition, % at 13.3 µM; in the data active = inhibition above about 60%
Target sequence (Q8TCT1 whole entry, looked up): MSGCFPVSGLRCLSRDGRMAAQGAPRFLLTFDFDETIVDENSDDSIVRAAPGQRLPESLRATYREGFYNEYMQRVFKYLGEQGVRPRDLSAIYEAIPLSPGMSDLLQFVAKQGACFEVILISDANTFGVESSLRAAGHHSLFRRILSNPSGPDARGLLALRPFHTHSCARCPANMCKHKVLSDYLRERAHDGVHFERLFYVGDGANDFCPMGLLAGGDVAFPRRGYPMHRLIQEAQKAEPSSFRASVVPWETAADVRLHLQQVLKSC
proCasp7 act – counter-screen for procaspase-3 activators: activators of human procaspase-7 | P55210 | activation, % at 8.5 µM | recombinant procaspase-7, Ac-DEVD-pNA absorbance 405 nm; D23A/D198A/D206A triple mutant, cannot self-cleave; scale: DMSO 0, 5 µM enzyme 100 | 330,000 compounds, 0.093% hits;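 active = percent activation above the screen-wide mean plus 3 SD, cut at about 25% in these data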
Target sequence (P55210 whole entry D23A/D198A/D206A): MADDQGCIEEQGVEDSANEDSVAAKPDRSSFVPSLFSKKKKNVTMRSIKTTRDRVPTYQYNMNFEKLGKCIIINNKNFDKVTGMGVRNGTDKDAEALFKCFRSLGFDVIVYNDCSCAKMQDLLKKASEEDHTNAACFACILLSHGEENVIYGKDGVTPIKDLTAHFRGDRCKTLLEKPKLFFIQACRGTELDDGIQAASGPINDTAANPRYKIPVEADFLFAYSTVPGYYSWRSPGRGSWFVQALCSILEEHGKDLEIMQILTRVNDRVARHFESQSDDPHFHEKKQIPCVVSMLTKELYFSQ
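Material: Procaspase-7 triple mutant (PC-7 D3A) | Quantity: 2 µM procaspase-7 mutant as dispensed | Reagent: DEVD-pNA substrate | Times: 1 h preincubation, 2 h reaction | Technique: 405 nm absorbance of p-nitroaniline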
IDE inh confirm – cellular human IDE inhibition, confirmation. HEK cells, FAbetaB cleavage, fluorescence polarization. shares compounds with IDE inh. inhibition, % at 5.59 µM. 1,200 compounds, 51% hits;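 active = mean inhibition across triplicate wells above the cutoff set by the earlier primary insulin-degrading enzyme screen, cut at about 16% in these data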;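 also: 0% = DMSO wells and 100% = 60 µM reference IDE inhibitor Ii1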
HEK293 tox – counter-screen for IDE inhibitors: cytotoxicity in HEK cells. HEK293 cytotoxicity, ATP luminescence. shares compounds with IDE inh. inhibition, % at 5.59 µM. 1,200 compounds, 28% hits. AID 449730; in the data active = inhibition above about 22%;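 also: 0% = vehicle wells and 100% = reference cytotoxic drug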
* hit, by the source's call; i = inactive; ? = inconclusive; . = no result shown. An excerpt weighted towards active compounds, which were near 1.9% of everything screened.

SMILES | IDE act | IDE inh | proCasp3 act | UBC13 inh | PHOSPHO1 block | proCasp7 act | IDE inh confirm | HEK293 tox
Cc1nnc(SCC(=O)N2CC(=O)Nc3ccccc32)n1-c1ccccc1 | 0 | -1 | 8 | -8 | 9 | 3 | . | .
Cc1nn(-c2ccccc2)c(=S)n1-c1ccccc1 | 0 | 9 | -6 | 3 | -12 | 0 | . | .
CCNc1nnc(CSc2nc3ccccc3s2)s1 | -7 | 17* | -2 | 10 | -1 | 4 | 9 | 8
COc1ccc(OC)c2c1C(=O)C(Cl)=C(Cl)C2=O | -102 | 22* | -33 | -197 | 20 | -29 | 18* | 125*
COc1ccc(C2C(C(C)=O)=C(C)N=c3s/c(=C\c4cc(C)n(C)c4C)c(=O)n32)c(OC)c1 (stereo unspecified) | -39 | 116* | -2 | -260 | 71* | -11 | 26* | 10
COc1cc(/C=C2/CC/C(=C/c3ccc(O)c(OC)c3)C2=O)ccc1O | -17 | 24* | -4 | -58 | 12 | -18 | 36* | 32*
CN(C)c1ccc(/C=C(/C#N)C(=O)NCc2ccccc2)o1 | -126 | 97* | -6 | -474 | 1 | 2 | 122* | 9
O=C(Nc1ccccc1O)c1c(O)c2c([nH]c1=O)CCCC2 | 3 | -4 | 11 | 11 | 19 | 2 | . | .
CC(=O)Sc1nc(-c2ccccc2)[nH]c1S(=O)(=O)c1ccc(C)cc1 | . | 17* | -17 | -10 | 29 | -43 | -2 | 5
Cc1cc(=O)[nH]c(/N=C(\N)Nc2cccc3ccccc23)n1 | -35 | 16* | 3 | -4 | 29 | 14 | 7 | 13
Cc1cc2cc(C(c3nnnn3Cc3ccccc3)N3CCc4ccccc43)c(=O)[nH]c2cc1C (stereo unspecified) | 1 | 16* | -17 | 30 | 23 | -35 | 3 | 9
COc1ccc(CNC(=O)COC(=O)c2ccc(F)c(S(=O)(=O)N3CCOCC3)c2)cc1 | -3 | 17* | -2 | -4 | . | 3 | 1 | 7
COc1ccc(C(C)NC(=O)Nc2ccc(C(C)=O)cc2)cc1OC (stereo unspecified) | 2 | -1 | -8 | -1 | 22 | 1 | . | .
Cc1cc(N2CCCC2)ccc1/C=C1\NC(=S)N(C)C1=O | -119 | 79* | -44 | i | -119 | -22 | 116* | 16
CN(C)c1ccc(/C=C2\Oc3ccc(C#Cc4cccc(N)c4)cc3C2=O)cc1 | -49 | 44* | -21 | -28 | . | -31 | 49* | 15
O=C1/C(=C/c2ccccc2)Nc2ccccc21 | -13 | 28* | 0 | -1 | 18 | 7 | 32* | 6
C=CCOC(=O)C1=C(C)NC(=O)NC1/C=C/c1ccccc1OC (stereo unspecified) | -10 | 21* | 2 | -2 | -5 | 9 | 9 | 1
COc1cc2[nH]c(=S)nc(NC3CCCCCC3)c2cc1OC | 0 | 1 | 2 | 36 | -16 | -22 | . | .
Cc1cccc(N2CCN(C(=O)CSCc3c(C)noc3C)CC2)c1C | -3 | 17* | -6 | 1 | -3 | 3 | 0 | 65*
COc1ccc(NC(=O)C2CCN(c3ncnc4c3nc3n4CCCCC3)CC2)cc1Cl | 0 | -3 | -3 | 36 | 24 | -3 | . | .
COc1ccc2cc(C(=O)/C=C/c3cc(OC)c(O)c(OC)c3)ccc2c1 | -9 | 7 | -9 | -8 | 37 | 3 | . | .
Cc1cccc(C(=O)Nc2cccc(C(=O)N3CCOCC3)c2)c1 | -3 | 5 | 4 | -2 | -9 | 4 | . | .
CCOC(CNC(=O)C(=O)Nc1cc2c3c(c1)CCC(=O)N3CCC2)OCC | 0 | -1 | -3 | -10 | 13 | -5 | . | .
O=C(N[C@@H](Cc1ccccc1)C(=O)NCc1ccc(F)cc1)C1CCNCC1 | 6 | 2 | 5 | 8 | 30 | -9 | . | .
C=CCn1c(SCC(=O)N2CCc3ccccc3C2)nc2sc(CC)cc2c1=O | -2 | 17* | -3 | -8 | -16 | -1 | 7 | 12
SMILES | IDE act | IDE inh | proCasp3 act | UBC13 inh | PHOSPHO1 block | proCasp7 act | IDE inh confirm | HEK293 tox
CC(C)(CC(=O)O)CC(=O)N1CCN(c2nc3ccc(Cl)cc3s2)CC1 | -30 | 16* | 5 | -5 | . | 1 | 2 | 14
Cc1nc(NCCc2ccc(O)cc2)c2nnn(Cc3ccccc3)c2n1 | -4 | -3 | 6 | 7 | 25 | -3 | . | .
CCCCCCC(C)n1[nH]c(=O)cc1N (stereo unspecified) | 2 | -2 | 4 | 8 | 4 | 8 | . | .
O=C1CCCN1C(=O)COc1ccccc1[N+](=O)[O-] | 5 | 2 | -1 | -10 | . | 11 | . | .
Cc1ccc(S(=O)(=O)N2CCN(C(=O)Cn3cnc4c3c(=O)n(C)c(=O)n4C)CC2)cc1C | 4 | -3 | 5 | 1 | . | 1 | . | .
Cc1ccc2[nH]c3c(N4CCN(Cc5ccc6c(c5)OCO6)CC4)ncnc3c2c1 | . | . | . | . | 21 | . | . | .
CCc1sc(C(=O)Nc2cccc(-n3cnnn3)c2)cc1C | -19 | 32* | 4 | -6 | . | 9 | 19* | 19
CCOC(=O)CNC(=O)CSc1nnc(-c2ccco2)n1N | 0 | 1 | 5 | -14 | 18 | 6 | . | .
CCOC(=O)C1=C(CSc2nc(C)cc(C)c2C#N)OC(N)=C(C#N)C1c1cccs1 (stereo unspecified) | . | 23* | -14 | -1 | -67 | -4 | 3 | 5
COc1ccc(-c2ccc(OC)c([C@H]3[C@H]4C=CC[C@@H](C)[C@@H]4C(=O)N3Cc3ccccc3)c2)cc1C | 7 | -10 | 4 | -22 | 26 | 5 | . | .
CC(NCc1ccc([N+](=O)[O-])cc1)C1COc2ccccc2O1 (stereo unspecified) | 1 | -2 | 1 | 3 | 23 | 5 | . | .
O=C(Nc1ccccc1N1CCCC1)c1cc(=O)[nH]c2ccccc12 | 4 | . | . | -6 | . | . | . | .
N#CC1=C(SCC(=O)c2cc3ccccc3oc2=O)NC(=O)C(C#N)C12CCCC2 (stereo unspecified) | -22 | 21* | -2 | -6 | -17 | 3 | 9 | 12
O=C(Nc1cccc(-n2cnnn2)c1)c1cccs1 | 7 | 4 | -4 | 2 | 14 | 2 | . | .
CCOCCCNC(=S)N1CCCN(c2nc3cc(C)c(C)cc3cc2C#N)CC1 | -9 | 21* | -11 | 4 | 46 | -21 | 5 | 17
CCCCCN(C(=O)CCC(=O)OCC(=O)N(C)c1ccccc1)c1c(N)n(CCCC)c(=O)[nH]c1=O | 2 | 0 | 3 | -4 | . | 7 | . | .
C[C@@H]1CN([C@H](C)CO)C(=O)Cc2cc(NC(=O)Nc3ccccc3)ccc2O[C@@H]1CN(C)C(=O)Nc1ccc2c(c1)OCO2 | 4 | 4 | -3 | -1 | . | -6 | . | .
COc1ccc(NC(=O)COC(=O)CCNC(=O)c2ccco2)cc1Cl | 2 | -3 | -3 | 4 | . | -2 | . | .
